pIC50: −log10 of the molar value. The source made the active and inactive calls. The calls are words filed in the database; no cut-off is given here.
Columns and labels:
[1] = target: T1, Protein deacetylase HDAC6 (Homo sapiens) (UniProt Q9UBN7); experiment: Inhibition of HDAC6 in imatinib-resistant human SUP-B15 cells assessed as increase in acetyl-alpha tubulin expression at 0.1 to 10 uM after 24 hrs by immunoblot assay; assay type: cell-based
T1 sequence (whole entry): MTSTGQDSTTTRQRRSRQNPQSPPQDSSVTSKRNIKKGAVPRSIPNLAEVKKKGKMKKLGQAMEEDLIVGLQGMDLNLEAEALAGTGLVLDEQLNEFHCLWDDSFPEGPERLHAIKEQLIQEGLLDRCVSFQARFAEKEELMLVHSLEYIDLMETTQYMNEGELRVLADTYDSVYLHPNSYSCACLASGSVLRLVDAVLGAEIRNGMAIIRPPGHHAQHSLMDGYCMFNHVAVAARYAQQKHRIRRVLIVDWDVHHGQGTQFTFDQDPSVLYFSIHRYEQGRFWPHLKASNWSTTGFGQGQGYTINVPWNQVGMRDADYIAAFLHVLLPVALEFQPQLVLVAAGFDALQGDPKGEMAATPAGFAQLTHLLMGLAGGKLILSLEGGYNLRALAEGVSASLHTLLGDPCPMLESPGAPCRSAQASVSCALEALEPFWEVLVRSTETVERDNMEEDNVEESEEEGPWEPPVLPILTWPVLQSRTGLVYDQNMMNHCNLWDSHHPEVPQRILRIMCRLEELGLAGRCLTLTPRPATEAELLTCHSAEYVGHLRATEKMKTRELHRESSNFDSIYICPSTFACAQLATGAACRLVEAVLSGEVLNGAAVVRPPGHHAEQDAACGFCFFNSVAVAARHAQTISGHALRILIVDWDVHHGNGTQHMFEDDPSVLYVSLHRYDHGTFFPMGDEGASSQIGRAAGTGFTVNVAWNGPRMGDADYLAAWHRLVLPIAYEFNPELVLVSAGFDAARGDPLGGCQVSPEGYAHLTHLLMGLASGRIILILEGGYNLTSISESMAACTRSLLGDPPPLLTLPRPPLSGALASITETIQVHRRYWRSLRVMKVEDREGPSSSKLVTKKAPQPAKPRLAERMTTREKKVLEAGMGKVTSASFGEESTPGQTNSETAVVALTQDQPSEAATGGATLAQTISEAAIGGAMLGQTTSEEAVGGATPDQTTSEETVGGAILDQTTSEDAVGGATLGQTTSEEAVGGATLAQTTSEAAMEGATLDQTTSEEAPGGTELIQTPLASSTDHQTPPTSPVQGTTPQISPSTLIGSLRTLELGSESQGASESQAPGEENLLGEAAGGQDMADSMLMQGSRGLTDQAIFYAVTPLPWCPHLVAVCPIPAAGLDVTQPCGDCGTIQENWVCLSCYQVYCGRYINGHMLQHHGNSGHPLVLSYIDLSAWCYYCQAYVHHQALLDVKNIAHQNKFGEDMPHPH
Procedure, shortened: (§1)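 Cells exposed for 24 h at indicated concentrations; lysates immunoblotted for acetyl-α-tubulin, acetyl-histone H3, PARP, with GAPDH as loading control.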

SEM cells [2] = experiment: Inhibition of HDAC6/chymotrypsin-like activity of 20S proteasome in human SEM cells assessed as increase in LC3B protein expression at 0.1 to 10 uM after 18 hrs by Western blot assay; assay type: cell-based
Procedure, shortened: (§2)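 Cells treated 18 h at indicated concentrations; lysates analysed by western blot for heat shock (Grp94, HSP70, HSP40, HSP27), UPR (BIP, ATF4, ATF6, pJNK) and autophagy (LC3B, p62) proteins.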

[3] = Cytotoxicity against human BCP-ALL cells derived from patient 3 after 72 hrs by CellTiter-Glo luminescent cell viability assay; assay type: functional, cell-based
[4] = target: T1, Protein deacetylase HDAC6 (Homo sapiens); experiment: Inhibition of HDAC6 in human SEM cells assessed as increase in acetyl-alpha tubulin expression at 0.1 to 10 uM after 24 hrs by immunoblot assay; assay type: cell-based; procedure, shortened: as §1
SEM cells [5] = experiment: Inhibition of HDAC6/chymotrypsin-like activity of 20S proteasome in human SEM cells assessed as increase in HSP27 protein expression at 0.1 to 10 uM after 18 hrs by Western blot assay; assay type: cell-based; procedure, shortened: as §2
SEM cells [6] = experiment: Inhibition of HDAC6/chymotrypsin-like activity of 20S proteasome in human SEM cells assessed as increase in ATF4 protein expression at 0.1 to 10 uM after 18 hrs by Western blot assay; assay type: cell-based; procedure, shortened: as §2
SEM cells [7] = experiment: Inhibition of HDAC6/chymotrypsin-like activity of 20S proteasome in human SEM cells assessed as increase in cleaved PARP expression at 0.1 to 10 uM after 24 hrs by immunoblot assay; assay type: cell-based; procedure, shortened: as §1
KCL-22 = experiment: Cytotoxicity against imatinib-resistant human KCL22 cells after 72 hrs by CellTiter-Glo luminescent cell viability assay; assay type: functional, cell-based; conditions: KCL-22, 72 h
Procedure, shortened: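 Inhibitors dispensed in increasing concentrations (50 nM–25 μM) and cells exposed 72 h. Viability read by ATP-dependent luminescence (CellTiter-Glo). Raw data normalized to controls. IC50 obtained by sigmoid dose–response fit with non-linear regression.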

[8] = target: T1, Protein deacetylase HDAC6 (Homo sapiens); experiment: Inhibition of HDAC6 in human HL60 cells assessed as increase in acetyl-alpha tubulin expression at 0.1 to 10 uM after 24 hrs by immunoblot assay; assay type: cell-based; procedure, shortened: as §1
SEM cells [9] = experiment: Inhibition of HDAC6/chymotrypsin-like activity of 20S proteasome in human SEM cells assessed as increase in p62 protein expression at 0.1 to 10 uM after 18 hrs by Western blot assay; assay type: cell-based; procedure, shortened: as §2

inhibition [1]: Active
inhibition [4]: Active
inhibition [8]: Active
SMILES: C[C@H](NC(=O)[C@H](CC(=O)NCC(C)(C)C)NC(=O)c1ccc(C(=O)NO)cc1)C(=O)NCc1ccccc1
inhibition (SEM cells [2]): Active
pIC50 [3]: 5.28
inhibition (SEM cells [5]): Active
inhibition (SEM cells [6]): Active
inhibition (SEM cells [7]): Active
pIC50 (KCL-22): 5.59
inhibition (SEM cells [9]): Active
